The nature of series [1]: AUC (0 to infinity) in female C57BL/6J mouse brain at 50 mg/kg, ip by LC-MS/MS analysis. Type of series: ADME, organism-based.
For series [2], the target named is T1, Protein cereblon/Indoleamine 2,3-dioxygenase 1 (Homo sapiens, UniProt P14902+Q96SW2). Description: PROTAC activity at CRBN/IDO1 in human GBM43 cell assessed as induction of IDO1 degradation at 0.1 uM pretreated with IFN-gamma for 24 hrs followed by compound addition and measured after 24 hrs by Western blotting analysis (reference value: 100%). Type of series: cell-based. Put shortly:
(§1)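 GBM43 patient-derived cells given an extended dose range of PROTAC for 24 h. Protein analysed by Western blot for IDO1, and IFNγ-induced IDO1 normalised to untreated samples. n = 3 independent experiments; data as mean ± SEM.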
Target sequence in this assay (P14902 whole entry, looked up): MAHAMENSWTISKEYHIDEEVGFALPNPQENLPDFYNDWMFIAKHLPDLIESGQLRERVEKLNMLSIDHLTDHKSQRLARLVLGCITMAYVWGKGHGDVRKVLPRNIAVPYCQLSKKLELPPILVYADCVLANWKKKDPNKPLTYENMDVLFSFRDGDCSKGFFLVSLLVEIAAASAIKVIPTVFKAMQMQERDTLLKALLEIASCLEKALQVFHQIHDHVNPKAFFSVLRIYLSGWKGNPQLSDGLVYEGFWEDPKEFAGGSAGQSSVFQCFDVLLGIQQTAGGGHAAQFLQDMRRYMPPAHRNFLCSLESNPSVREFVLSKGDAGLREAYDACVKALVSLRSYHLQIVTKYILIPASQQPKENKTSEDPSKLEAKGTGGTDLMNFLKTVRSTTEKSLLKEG
Target sequence in this assay (Q96SW2 whole entry, looked up): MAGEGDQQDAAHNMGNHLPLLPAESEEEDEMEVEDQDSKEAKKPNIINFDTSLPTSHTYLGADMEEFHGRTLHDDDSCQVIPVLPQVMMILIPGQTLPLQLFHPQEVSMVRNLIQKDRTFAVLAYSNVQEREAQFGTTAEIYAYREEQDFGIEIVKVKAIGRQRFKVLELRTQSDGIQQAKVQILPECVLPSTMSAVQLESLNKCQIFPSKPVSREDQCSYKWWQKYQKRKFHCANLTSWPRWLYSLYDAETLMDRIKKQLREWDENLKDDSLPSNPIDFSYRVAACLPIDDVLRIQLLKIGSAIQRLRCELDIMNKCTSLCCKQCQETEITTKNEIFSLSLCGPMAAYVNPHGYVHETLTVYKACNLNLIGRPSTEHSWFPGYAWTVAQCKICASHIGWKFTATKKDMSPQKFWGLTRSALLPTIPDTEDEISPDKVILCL
In general terms: Immunoblotting shows a protein as a band on a membrane.

Series [3] concerns the target T1, Protein cereblon/Indoleamine 2,3-dioxygenase 1. Description: PROTAC activity at CRBN/IDO1 in human U87 cells assessed as induction of IDO1 degradation at 50 to 100 nM pretreated with IFN-gamma for 24 hrs followed by compound addition and measured upto 72 hrs by Western blotting analysis. It counts as cell-based. Particulars: dose 50-100 nM. The procedure, abridged: (§2)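 U87 cells under single continuous PROTAC treatment (50 and 100 nM), sampled at multiple time points up to 72 h. IDO1 assessed by Western blot.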
Target sequence in this assay (P14902 whole entry, looked up): as the sequence (P14902 whole entry, looked up) above
Target sequence in this assay (Q96SW2 whole entry, looked up): as the sequence (Q96SW2 whole entry, looked up) above

For series [4] the target is unchanged. Description: PROTAC activity at CRBN/IDO1 in human SW1990 cells assessed as induction of IDO1 degradation pretreated with IFN-gamma for 24 hrs followed by compound addition and measured after 24 hrs by Western blotting analysis. Type of series: cell-based. Particulars: dose 50-100 nM. Put shortly:
(§3)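 Cells had IDO1 induced with IFNγ, then were treated at the indicated concentrations for 24 h. Lines: PDX-6 and PDX-38 adult GBM PDX cells, U87 overexpressing GFP-fused IDO1, PC-3, KNS42, MDA-MB-231, SW-1990 and SKOV-3. Lysates probed for IDO1 and GAPDH by Western blot; representative of 3 separate replicates.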
Target sequence in this assay (P14902 whole entry, looked up): as the sequence (P14902 whole entry, looked up) above
Target sequence in this assay (Q96SW2 whole entry, looked up): as the sequence (Q96SW2 whole entry, looked up) above

The target is the same in series [5]. Description: PROTAC activity at CRBN/N-terminal HiBiT-tagged IDO1 (unknown origin) transfected in human U87 cells assessed as induction of IDO1 degradation pretreated with IFN-gamma for 24 hrs followed by compound addition and measured after 24 hrs by Nano-Glo HiBiT assay. It counts as cell-based. Put shortly:
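U87 cells carrying HiBiT knocked in by CRISPR/Cas9 at the IDO1 N-terminus, treated for 24 h. Degradation read as loss of luminescence. DC50 fitted from the lowest concentration up to maximal degradation, excluding hook-effect points; triplicate mean ± SD.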
Target sequence in this assay (P14902 whole entry): as the sequence (P14902 whole entry, looked up) above
Target sequence in this assay (Q96SW2 whole entry): as the sequence (Q96SW2 whole entry, looked up) above
On the technique in general: HiBiT is a short tag that completes a luciferase, so light tracks the accessible tagged protein.

The target is the same in series [6]. Description: PROTAC activity at CRBN/IDO1 in human GBM43 cell assessed as induction of IDO1 degradation at 0.003 uM pretreated with IFN-gamma for 24 hrs followed by compound addition and measured after 24 hrs by Western blotting analysis (reference value: 100%). Type of series: cell-based. Put shortly:
as §1
Target sequence in this assay (P14902 whole entry, looked up): as the sequence (P14902 whole entry, looked up) above
Target sequence in this assay (Q96SW2 whole entry, looked up): as the sequence (Q96SW2 whole entry, looked up) above

The test system of series [7] is Kelly. Description: Downregulation of ADO protein level in human Kelly cells at 1 uM incubated for 24 hrs by proteomics analysis. Type of series: functional, cell-based.
For series [8], the system named is Kelly. Description: Downregulation of SALL4 protein level in human Kelly cells at 1 uM incubated for 24 hrs by proteomics analysis. It counts as functional, cell-based.
The target of series [9] is T1, Protein cereblon/Indoleamine 2,3-dioxygenase 1. Description: PROTAC activity at CRBN/IDO1 in human U87 cells assessed as induction of IDO1 degradation by measuring remaining activity at 100 nM pretreated with IFN-gamma for 24 hrs followed by compound addition and measured after 24 hrs by Western blotting analysis (reference value: 100%). Type of series: cell-based.
Target sequence in this assay (P14902 whole entry, looked up): as the sequence (P14902 whole entry, looked up) above
Target sequence in this assay (Q96SW2 whole entry, looked up): as the sequence (Q96SW2 whole entry, looked up) above

For series [10] the target is unchanged. Description: PROTAC activity at CRBN/IDO1 in human PC-3 cells assessed as induction of IDO1 degradation pretreated with IFN-gamma for 24 hrs followed by compound addition and measured after 24 hrs by Western blotting analysis. Type of series: cell-based. Particulars: dose 50-100 nM. The procedure, abridged: as §3
Target sequence in this assay (P14902 whole entry, looked up): as the sequence (P14902 whole entry, looked up) above
Target sequence in this assay (Q96SW2 whole entry, looked up): as the sequence (Q96SW2 whole entry, looked up) above
The test system of series [11] is U-87MG ATCC. Description: Inhibition of kynurenine production in human U87 cells overexpressing GFP-fused IDO1 cells pretreated with IFN-gamma for 24 hrs followed by compound addition and measured after 24 hrs by Ehrlich's reagent based analysis. It counts as functional, cell-based. Particulars: dose 50-100 nM.
Series [12] has as its target T1, Protein cereblon/Indoleamine 2,3-dioxygenase 1. Description: PROTAC activity at CRBN/IDO1 in human U87 cells assessed as induction of IDO1 degradation by measuring remaining activity at 0.3 uM pretreated with IFN-gamma for 24 hrs followed by compound addition and measured after 24 hrs by Western blotting analysis (reference value: 100%). Type of series: cell-based. Put shortly: (§4)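 U87 cells given an extended dose range of PROTAC for 24 h, then Western blot for IDO1. IFNγ-induced IDO1 levels normalised to untreated samples. n = 3 independent experiments; mean ± SEM.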

Series [13] shares this target. Description: PROTAC activity at CRBN/IDO1 in human U87 cells assessed as induction of IDO1 degradation by measuring maximum efficacy at 100 nM pretreated with IFN-gamma for 24 hrs followed by compound addition and measured after 24 hrs by Western blotting analysis relative to control. Type of series: cell-based. The procedure, abridged: (§5)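 IDO1 in U87 cells induced with 50 ng/mL human IFN-γ, then compound given across an extended dose range for 24 h. IDO1 and GAPDH read by Western blot; IDO1 levels normalized to untreated; DC50 from n = 3 independent experiments.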

Series [14] shares this target. Description: PROTAC activity at CRBN/IDO1 in human U87 cell assessed as induction of IDO1 degradation pretreated with IFN-gamma for 24 hrs followed by compound addition and measured after 24 hrs by Western blot analysis. Type of series: cell-based. The procedure, abridged:
as §5
Target sequence in this assay (P14902 whole entry): as the sequence (P14902 whole entry, looked up) above
Target sequence in this assay (Q96SW2 whole entry): as the sequence (Q96SW2 whole entry, looked up) above

The subject of another series is PDX-6. Description: Inhibition of kynurenine production in human PDX-6 cells pretreated with IFN-gamma for 24 hrs followed by compound addition and measured after 24 hrs by Ehrlich's reagent based analysis. Type of series: functional, cell-based. The following applies: dose 50-100 nM.
Series [15] has as its target T1, Protein cereblon/Indoleamine 2,3-dioxygenase 1. Description: PROTAC activity at CRBN/IDO1 in human U87 cells assessed as induction of IDO1 degradation by measuring remaining activity at 100 nM pretreated with IFN-gamma for 24 hrs followed by compound addition and measured after 2 hrs by Western blotting analysis (reference value: 100%). Type of series: cell-based. Put shortly:
as §2

For series [16] the target is unchanged. Description: PROTAC activity at CRBN/IDO1 in human PDX-38 cells assessed as induction of IDO1 degradation pretreated with IFN-gamma for 24 hrs followed by compound addition and measured after 24 hrs by Western blotting analysis. Type of series: cell-based. The following applies: dose 50-100 nM. Put shortly:
as §3

A further series deals with SW1990. Description: Inhibition of kynurenine production in human SW1990 cells pretreated with IFN-gamma for 24 hrs followed by compound addition and measured after 24 hrs by Ehrlich's reagent based analysis. Type of series: functional, cell-based. Particulars: dose 50-100 nM.
Series [17] has as its target T1, Protein cereblon/Indoleamine 2,3-dioxygenase 1. Description: PROTAC activity at CRBN/IDO1 in human U87 cells assessed as induction of IDO1 degradation by measuring remaining activity at 0.01 uM pretreated with IFN-gamma for 24 hrs followed by compound addition and measured after 24 hrs by Western blotting analysis (reference value: 100%). Type of series: cell-based. Put shortly:
as §4

The test system of series [18] is U-87MG ATCC. Description: Inhibition of kynurenine production in human U87 cells […] and measured after 24 hrs by Ehrlich's reagent based analysis. The following applies: dose 0.001-10 µM. It counts as functional, cell-based. Put shortly:
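U87 cells plated, then 24 h later given compound with 50 ng/mL IFN-γ for a total of 24 h. Supernatant kynurenine measured with Ehrlich's reagent; cells without IFN-γ as control; mean ± SEM, Tukey's test.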

Series [19] addresses T1, Protein cereblon/Indoleamine 2,3-dioxygenase 1. Description: Binding affinity to CRBN/6His-tagged recombinant IDO1 (unknown origin) assessed as ternary complex formation by measuring half life by Biolayer Interferometry assay. It counts as protein assay. (In general: In BLI a coated tip is dipped into the sample, and binding shifts an interference pattern.)
Series [20] has the same target. Description: PROTAC activity at CRBN/IDO1 in human U87 cells assessed as induction of IDO1 degradation by measuring remaining activity at 50 nM pretreated with IFN-gamma for 24 hrs followed by compound addition and measured after 24 hrs by Western blotting analysis (reference value: 100%). It counts as cell-based.

The source made the active and inactive calls. No cut-off for these calls is given here.

Broadly, the AUC(0-inf) is the area under the concentration-time curve extrapolated to infinity. As a reminder, the DC50 is the concentration at which degradation of the target reaches its halfway point. For orientation: Emax means the maximal effect, on the per cent scale that the assay sets. `C[C@@H](C(=O)Nc1cccc(OC2CCN(C(=O)CN3CCC(N4CCN(c5ccc6c(c5)C(=O)N(C5CCC(=O)NC5=O)C6=O)CC4)CC3)CC2)c1)[C@H]1CC[C@@H](c2ccnc3ccc(F)cc32)CC1` (some centres not stated): the AUC(0-inf) in series [1] is 1 µM·h. Besides, the Activity in series [2] was 13%; in series [4], “Dose-dependent-effect”; in series [6], 75%; in [9], 24%; in series [10], “Dose-dependent-effect”; in series [12] it was 20%. The Activity was 86% in series [15], “Dose-dependent-effect” in series [16], 48% in series [17] and 28% in series [20]. Moreover, the result (in series [3]; with Kelly [7]; with Kelly [8]) was Active. The DC50 was determined as 4.5 nM in series [5] and 7.1 nM in series [14]. Besides, the inhibition entry with U-87MG ATCC [11], with PDX-6, with SW1990 and in the series on U-87MG ATCC [18] was “Dose-dependent-effect” throughout. Besides, in [13], the Emax came out at 88%. In addition, the T1/2 in series [19] is 17.3 min.

For the origin of these results see ChEMBL document CHEMBL6153131, “Rational Design and Optimization of a Potent IDO1 Proteolysis Targeting Chimera (PROTAC)” (J Med Chem, 2025).
